In ChEMBL document CHEMBL1123811, “gem-Diphosphonate and gem-phosphonate-phosphate compounds with specific high density lipoprotein inducing activity” (1987):

Key:
Format in all cases: functional
Set-up in all cases: concentration or dose not given beside the values
Rattus norvegicus [1] = organism: Rattus norvegicus; assay: Activity to induce the elevation of phospholipids of male Wistar rats
How it was run: (§1)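 Wistar rats on normal diet; groups were vehicle control, an internal-standard diphosphonate, and test compounds. Dosed daily for 4 days; diphosphonates were dissolved in water or suspended in 1% (carboxymethyl)cellulose, 4 mL/kg. On day 5, after overnight fast, rats were killed under ether. EDTA plasma was assayed enzymatically for HDL-C after heparin-CaCl2 precipitation of VLDL/LDL, phospholipids, triglycerides and α/β-cholesterol ratio. Results are given as % of control.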

Rattus norvegicus [2] = organism: Rattus norvegicus; assay: Activity to induce the elevation of alpha/beta cholesterol ratio of male Wistar rats; how it was run: as §1
Rattus norvegicus [3] = organism: Rattus norvegicus; assay: Activity to induce the elevation of HDL(High Density Lipoproteins)-Cholesterol of male Wistar rats; how it was run: as §1
Rattus norvegicus [4] = organism: Rattus norvegicus; assay: Activity to induce the elevation of triglycerides of male Wistar rats; how it was run: as §1

Row | SMILES | Plasma phospholipids, % change versus control (Rattus norvegicus [1]) [%] | Percent change in alpha/beta cholesterol ratio versus control (Rattus norvegicus [2]) [%] | HDL-cholesterol change relative to control (%) (Rattus norvegicus [3]) | Percent change in plasma triglycerides versus control (Rattus norvegicus [4]) [%]
1 | COP(=O)(OC)C(O)(C(C)(C)C)P(=O)(OC)OC | -43 | 32 | 0 | 24
2 | COP(=O)(OC)C(O)(c1ccccc1)P(=O)(OC)OC | 57 | 80 | 13 | 4
3 | COP(=O)(OC)OC(c1ccc(Cl)cc1Cl)P(=O)(OC)OC (stereo not drawn) | 28 | 39 | 51 | 13
4 | COP(=O)(OC)C(Cc1ccccc1)P(=O)(OC)OC | 25 | 22 | 32 | -3
5 | COP(=O)(OC)OC(C(C)C)P(=O)(OC)OC (stereo not drawn) | 7 | 38 | 15 | -26
6 | CCOP(=O)(OCC)C(CCCc1ccccc1)P(=O)(OCC)OCC | 17 | 33 | 62 | 46
7 | COP(=O)(O)C(CCCc1ccccc1)P(=O)(O)OC (stereo not drawn) | 11 | -23 | -9 | 9
8 | COP(=O)(OC)OC(c1ccc(C(=O)c2ccc(Cl)cc2)cc1)P(=O)(OC)OC (stereo not drawn) | 53 | 55 | 33 | 0
9 | COP(=O)(OC)OC(c1ccc(C(F)(F)F)cc1)P(=O)(OC)OC (stereo not drawn) | 3 | 29 | 22 | 4
10 | CCCCOP(=O)(OCCCC)OC(c1ccc(Cl)cc1)P(=O)(OCCCC)OCCCC (stereo not drawn) | 13 | -53 | -10 | -11
11 | CCOP(=O)(OCC)OC(c1ccc(Cl)cc1)P(=O)(OCC)OCC (stereo not drawn) | 16 | -6 | 15 | 8
12 | CCOP(=O)(OCC)C(Cc1ccc(Cl)cc1)P(=O)(OCC)OCC | 23 | 22 | 26 | 8
13 | COP(=O)(OC)C(CCc1ccccc1)P(=O)(OC)OC | 16 | 82 | 40 | 22
14 | O=P(O)(O)C(Cc1ccccc1)P(=O)(O)O | 3 | -10 | -8 | -11
15 | CCOP(=O)(OCC)C(CCCOc1ccccc1)P(=O)(OCC)OCC | 0 | 37 | 16 | 0
16 | COP(=O)(OC)OC(c1cccc(Cl)c1)P(=O)(OC)OC (stereo not drawn) | 14 | 69 | 56 | -37
17 | COP(=O)(OC)OC(c1ccc(C)cc1)P(=O)(OC)OC (stereo not drawn) | -8 | 47 | 4 | -33
18 | CC(C)OP(=O)(OC(C)C)OC(c1ccc(Cl)cc1)P(=O)(OC(C)C)OC(C)C (stereo not drawn) | -20 | -46 | -34 | -37
19 | COP(=O)(OC)OC(c1ccc2ccccc2c1)P(=O)(OC)OC (stereo not drawn) | 27 | 134 | 47 | 28
20 | O=P(O)(O)C(CCCOc1ccccc1)P(=O)(O)O | -6 | -57 | -18 | -7
21 | COP(=O)(OC)OC(C(C)(C)c1ccccc1)P(=O)(OC)OC (stereo not drawn) | 15 | 25 | 33 | 36
22 | COP(=O)(OC)C(O)(c1ccc(-c2ccccc2)cc1)P(=O)(OC)OC | 1 | 5 | 74 | 5
23 | COP(=O)(OC)C(O)(c1ccc(C(=O)c2ccc(Cl)cc2)cc1)P(=O)(OC)OC | 39 | 46 | 22 | -16
24 | COP(=O)(OC)OC(C1CCCCC1)P(=O)(OC)OC (stereo not drawn) | 0 | -20 | 5 | -46
25 | CCCOP(=O)(OCCC)OC(c1ccc(Cl)cc1)P(=O)(OCCC)OCCC (stereo not drawn) | 4 | 4 | -6 | -17
26 | CCOP(=O)(OCC)C(CCc1ccccc1)P(=O)(OCC)OCC | 16 | 74 | 41 | 11
27 | COP(=O)(OC)C(O)(c1ccc(C)cc1)P(=O)(OC)OC | 19 | 68 | 19 | 43
28 | COP(=O)(OC)OC(C(C)(C)c1ccc(Cl)cc1)P(=O)(OC)OC (stereo not drawn) | 37 | 59 | 56 | -7
29 | COP(=O)(OC)OC(c1ccccc1Cl)P(=O)(OC)OC (stereo not drawn) | 22 | 34 |  | -42
30 | O=P(O)(O)C(Cc1ccc(Cl)cc1)P(=O)(O)O | 0 | -40 |  | -146
